Experimental data of several laboratories.
Protocols differ between the studies behind these lines.
Cell line: HEK293
Effect on: cell growth or viability

NNC(=O)c1cn(Cc2ccccc2)c2ccc(Oc3ccccc3)cc2c1=O — CC50 (resazurin; 48 h): > 20 µM
O=C1C(NCCc2c[nH]c3ccccc23)=CC2=NCCc3c[nH]c1c32 — CC50 (MTT; 72 h): 3.1 µM
O=C(Nc1cccc(C(F)(F)F)c1)c1cccc(C(F)(F)F)c1 — CC50 (resazurin; 48 h): 15.6 µM
Cc1ccc(Cn2cc(C(=O)NN)c(=O)c3cc(Oc4ccccc4)ccc32)cc1 — CC50 (resazurin; 48 h): > 20 µM
COc1ccccc1C(=O)/C=C/c1cn(Cc2cn(-c3ccnc4cc(Cl)ccc34)nn2)c2ccccc12 — viability (MTT; 100 µM, 24 h): > 90%
O=C1C=C2NCCc3c[nH]c(c32)C1=O — CC50 (MTT; 72 h): 50 µM
COc1ccc2c(c1)c(=O)c(C(=O)NN)cn2Cc1ccc(C)cc1 — CC50 (resazurin; 48 h): > 20 µM
O=C(Nc1cccc([N+](=O)[O-])c1)c1ccccc1 — CC50 (resazurin; 48 h): > 20 µM
CCCc1cc(=O)oc2cc(OCc3cc(=O)c(O)co3)ccc12 — viability (CCK-8; 12 µM, 24 h): 97.9%
COC(CNC1=CC2=NCCc3c[nH]c(c32)C1=O)c1c[nH]c2ccccc12 (stereo not drawn) — CC50 (MTT; 72 h): 4 µM
O=C(Nc1ccc(C(F)(F)F)cc1)c1cccc(C(F)(F)F)c1 — CC50 (resazurin; 48 h): 9.25 µM
O=C1c2[nH]cc3c2C(=NCC3)c2c(-c3ccc(O)cc3)c[nH]c21 — CC50 (MTT; 72 h): 0.2 µM
O=C(Nc1ccc(Br)nn1)c1cccc(F)c1 — CC50 (resazurin; 48 h): > 20 µM
NC1=CC2=NCCc3c[nH]c(c32)C1=O — CC50 (MTT; 72 h): 0.1 µM
COc1ccc2c(c1)c(=O)c(C(=O)NN)cn2Cc1ccccc1 — CC50 (resazurin; 48 h): > 20 µM
